Measurements from ChEMBL document CHEMBL4371095, “Triazole-Based Inhibitors of the Wnt/β-Catenin Signaling Pathway Improve Glucose and Lipid Metabolisms in Diet-Induced Obese Mice” (J Med Chem, 2019).
Calls of active or inactive are those of the source. The calls are words filed in the database; no cut-off is given here.

What was measured:
HEK293 [1] = test: Growth inhibition of HEK293 cells harboring Wnt after 24 hrs by CellTiter-Fluor assay; assay type: cell-based; conditions: human, hek293, 24 h
In short: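 HEK293 cells stably carrying the TOPFlash reporter were plated at 2000/well in DMEM with 10% FBS and incubated overnight. Compound was added with recombinant human Wnt-3a, then incubated 24 h at 37 °C. CellTiter-Fluor reagent was added and fluorescence read after 30 min at 37 °C.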

[2] = Inhibition of LiCl activated Wnt/beta-catenin signaling (unknown origin) expressed in HEK293 cells harboring TCF/LEF-responsive luciferase preincubated with cells followed by LiCl addition and measured after 24 hrs by luciferase reporter gene assay; assay type: cell-based; conditions: Homo sapiens
In short: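 HEK293 cells carrying the TCF/LEF TOPFlash firefly luciferase reporter were stimulated with LiCl and treated with compound for 24 h. Luminescence was read, and IC50 was fitted from concentration–response data; mean ± S.D., n = 4.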

Axin-1 (Homo sapiens) = Axin-1 (Homo sapiens) (UniProt O15169); test: Stabilization of Axin1 protein in HEK293 cells assessed as increase in cytoplasmic punctas at 1 uM after 14 hrs by DAPI staining based confocal microscopic method; assay type: cell-based
In short: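 HEK293 cells on poly-D-lysine slides were treated with 1 μM compound for 14 h. Cells were fixed in 10% formalin for 20 min, permeabilized with methanol, blocked with 5% BSA, stained overnight for Axin1 with secondary antibody for 2 h, counterstained with DAPI, and imaged by confocal microscopy.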

HEK293 [3] = test: Inhibition of Wnt/beta-catenin signaling (unknown origin) expressed in HEK293 cells harboring TCF/LEF-responsive luciferase assessed as luminescence at 20 nM measured after 24 hrs by luciferase reporter gene assay relative to control; assay type: cell-based; set-up: scale not given: the % may be the effect or the level left; conditions: Homo sapiens
In short: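 HEK293 cells carrying siRNA knockdown of GSK3β, Axin or CK1α (36 h transfection) were treated with or without 20 nM compound for 24 h. TCF/LEF reporter luminescence was read relative to control, mean ± S.D., n = 3.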

[4] = molecular target: Casein kinase I isoform alpha (Homo sapiens) (UniProt P48729); test: Binding affinity to CK1alpha (unknown origin) by SPR analysis
[5] = Inhibition of Wnt/beta-catenin signaling (unknown origin) expressed in HEK293 cells harboring siRNA after 24 hrs by luciferase reporter gene assay; assay type: cell-based; conditions: Homo sapiens, HEK293, 24 h
Homo sapiens = species: Homo sapiens; test: Ratio of IC50 for Wnt/beta-catenin signaling (unknown origin) expressed in HEK293 cells harboring GSK3B siRNA to IC50 for Wnt/beta-catenin signaling (unknown origin) expressed in HEK293 cells harboring siRNA; assay type: cell-based
[6] = Oral bioavailability in mouse at 10 mg/kg administered as single dose by LC-MS analysis; assay type: ADME, organism-based; conditions: in vivo
[7] = Half life in mouse at 10 mg/kg, po or 10 mg/kg, iv administered as single dose by LC-MS analysis; assay type: ADME, organism-based; conditions: in vivo
In short: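 Compound was dissolved at 1 mg/ml in 10% Kolliphor EL and 10% polyethylene glycol in saline. Ten mice were split into intravenous and oral groups and given a single 10 mg/kg dose. Tail-vein blood was sampled at several time points and analysed by LC/MS/MS.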

Mus musculus [8] = test: Decrease in hepatic GCK mRNA level in high fat diet fed C57BL/6J mouse at 40 mg/kg, ip administered every 2 days for 11 weeks by qPCR analysis; assay type: functional, organism-based
In short: (§1)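 Male mice, 8 weeks old, fed a 45% kcal fat diet for 6 weeks, then dosed i.p. every 2 days in corn oil vehicle for 11 weeks. Liver mRNA of the indicated genes was quantified at sacrifice; mean ± SEM, n = 5 per group.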

Mus musculus [9] = test: Decrease in hepatic SREBP1 mRNA level in high fat diet fed C57BL/6J mouse at 40 mg/kg, ip administered every 2 days for 11 weeks by qPCR analysis; assay type: functional, organism-based; in short: as §1
Mus musculus [10] = test: Decrease in hepatic ACAT2 mRNA level in high fat diet fed C57BL/6J mouse at 40 mg/kg, ip administered every 2 days for 11 weeks by qPCR analysis; assay type: functional, organism-based; in short: as §1
Mus musculus [11] = test: Decrease in hepatic ACC1 mRNA level in high fat diet fed C57BL/6J mouse at 40 mg/kg, ip administered every 2 days for 11 weeks by qPCR analysis; assay type: functional, organism-based; in short: as §1
Mus musculus [12] = test: Effect on hepatic FGF21 mRNA level in normal chow diet fed C57BL/6J mouse at 40 mg/kg, ip administered every 2 days for 11 weeks by qPCR analysis; assay type: ADME, organism-based; conditions: in vivo
In short: (§2)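 Male mice, 8 weeks old, kept on normal chow throughout and dosed i.p. every 2 days in corn oil vehicle for 11 weeks. Body weight gain, liver/body weight ratio, and liver mRNA of the indicated genes were measured at sacrifice; mean ± SEM, n = 5 per group where stated.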

Mus musculus [13] = test: Effect on body weight gain in normal chow diet fed C57BL/6J mouse at 40 mg/kg, ip administered every 2 days for 11 weeks; assay type: ADME, organism-based; conditions: in vivo; in short: as §2
Mus musculus [14] = test: Effect on liver weight adjusted by body weight gain in normal chow diet fed C57BL/6J mouse at 40 mg/kg, ip administered every 2 days for 11 weeks; assay type: ADME, organism-based; conditions: in vivo; in short: as §2
Mus musculus [15] = test: Decrease in hepatic triglyceride content in high fat diet fed C57BL/6J mouse at 40 mg/kg, ip administered every 2 days for 11 weeks; assay type: functional, organism-based
In short: (§3)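 Male mice, 8 weeks old, 24–27 g, given a 45% kcal fat diet for 6 weeks, then dosed i.p. every 2 days in corn oil vehicle with the diet continued. Sacrifice was about 24 h after the last dose. Liver was examined by H&E. Liver and serum triglyceride were measured by kit. Serum chemistry was included, and liver/body weight ratio was calculated.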

Mus musculus [16] = test: Decrease in serum cholesterol level in high fat diet fed C57BL/6J mouse at 40 mg/kg, ip administered every 2 days for 11 weeks; assay type: functional, organism-based; in short: as §3
[17] = Toxicity in high fat diet fed C57BL/6J mouse assessed as serum cholesterol level at 40 mg/kg, ip administered every 2 days for 11 weeks (reference value: 316 +/- 25 mg/dl); assay type: organism-based; conditions: in vivo
[18] = Toxicity in normal chow diet fed C57BL/6J mouse assessed as serum ALT level at 40 mg/kg, ip administered every 2 days for 11 weeks (reference value: 20 +/- 5.1 U/L); assay type: organism-based; conditions: in vivo
[19] = Toxicity in normal chow diet fed C57BL/6J mouse assessed as serum alkaline phosphatase level at 40 mg/kg, ip administered every 2 days for 11 weeks (reference value: 66.5 +/- 1.8 U/L); assay type: organism-based; conditions: in vivo
[20] = Toxicity in normal chow diet fed C57BL/6J mouse assessed as serum AST level at 40 mg/kg, ip administered every 2 days for 11 weeks (reference value: 119 +/- 28.3 U/L); assay type: organism-based; conditions: in vivo
[21] = Toxicity in normal chow diet fed C57BL/6J mouse assessed as serum total bilirubin level at 40 mg/kg, ip administered every 2 days for 11 weeks (reference value: 0.2 mg/dl); assay type: organism-based; conditions: in vivo
[22] = Toxicity in normal chow diet fed C57BL/6J mouse assessed as serum LDH level at 40 mg/kg, ip administered every 2 days for 11 weeks (reference value: 324 +/- 63.5 U/L); assay type: organism-based; conditions: in vivo
[23] = Toxicity in normal chow diet fed C57BL/6J mouse assessed as serum triglyceride level at 40 mg/kg, ip administered every 2 days for 11 weeks (reference value: 69 +/- 2.5 mg/dl); assay type: organism-based; conditions: in vivo

Casein kinase I isoform alpha (Homo sapiens), sequence (P48729 2-337 limits assumed): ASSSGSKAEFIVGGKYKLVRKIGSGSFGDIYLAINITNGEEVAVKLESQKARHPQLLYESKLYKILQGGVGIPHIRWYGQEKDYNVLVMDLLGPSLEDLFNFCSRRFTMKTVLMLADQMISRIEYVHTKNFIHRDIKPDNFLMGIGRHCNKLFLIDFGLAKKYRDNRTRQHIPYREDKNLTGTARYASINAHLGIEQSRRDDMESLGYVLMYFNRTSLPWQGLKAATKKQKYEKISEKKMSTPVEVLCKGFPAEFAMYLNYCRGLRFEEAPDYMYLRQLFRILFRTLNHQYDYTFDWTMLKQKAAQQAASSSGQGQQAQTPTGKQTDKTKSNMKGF
Axin-1 (Homo sapiens), sequence (O15169 whole entry): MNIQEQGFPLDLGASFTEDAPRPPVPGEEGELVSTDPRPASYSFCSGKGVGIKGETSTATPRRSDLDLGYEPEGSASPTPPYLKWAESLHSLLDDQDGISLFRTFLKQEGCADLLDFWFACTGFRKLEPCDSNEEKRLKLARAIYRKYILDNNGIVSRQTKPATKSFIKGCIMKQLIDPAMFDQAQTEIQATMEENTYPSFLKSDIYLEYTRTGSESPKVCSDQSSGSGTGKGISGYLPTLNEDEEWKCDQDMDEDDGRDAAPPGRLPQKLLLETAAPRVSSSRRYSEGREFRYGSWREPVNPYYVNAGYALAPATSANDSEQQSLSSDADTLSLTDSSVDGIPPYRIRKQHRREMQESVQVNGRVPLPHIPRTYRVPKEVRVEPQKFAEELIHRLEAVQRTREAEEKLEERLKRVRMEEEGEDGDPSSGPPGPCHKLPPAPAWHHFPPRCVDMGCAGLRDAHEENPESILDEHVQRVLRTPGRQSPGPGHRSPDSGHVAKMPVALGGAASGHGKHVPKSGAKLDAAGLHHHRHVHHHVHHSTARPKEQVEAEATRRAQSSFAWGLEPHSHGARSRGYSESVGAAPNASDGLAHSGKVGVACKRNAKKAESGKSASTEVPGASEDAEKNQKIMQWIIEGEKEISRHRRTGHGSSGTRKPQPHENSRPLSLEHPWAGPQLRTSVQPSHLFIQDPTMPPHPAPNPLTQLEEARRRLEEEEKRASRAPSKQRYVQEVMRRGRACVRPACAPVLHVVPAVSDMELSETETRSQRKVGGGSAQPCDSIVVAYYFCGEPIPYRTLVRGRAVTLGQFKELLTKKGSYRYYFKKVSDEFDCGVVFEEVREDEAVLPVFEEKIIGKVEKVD

IC50 [2]: 6 nM
Activity (Axin-1 (Homo sapiens)): Active
Activity [4]: inactive
IC50 [5]: 20 nM
bioavailability [6]: 21%
half-life [7]: 2.8 to 3.3 h
Structure (SMILES): Cc1ccccc1-n1nnc(C(=O)Nc2ccc3ccccc3n2)c1C
growth inhibition (GI) (HEK293 [1]): Non-Toxic
Activity (HEK293 [3]): 40%
Ratio IC50 (Homo sapiens): 1.7
Activity (Mus musculus [8]): Active
Activity (Mus musculus [9]): Active
Activity (Mus musculus [10]): Active
Activity (Mus musculus [11]): Active
Activity (Mus musculus [12]): Non-Toxic
Activity (Mus musculus [13]): Non-Toxic
Activity (Mus musculus [14]): Non-Toxic
Activity (Mus musculus [15]): Active
Activity (Mus musculus [16]): Active
Activity [17]: 223 mg/dL
Activity [18]: 12.8 U/L
Activity [19]: 57.5 U/L
Activity [20]: 74.5 U/L
Activity [21]: 0.2 mg/dL
Activity [22]: 190 U/L
Activity [23]: 55 mg/dL
